The subject of one assay is MKN-45. The assay is described as follows: cells. The conditions noted are these: Homo sapiens, MKN-45, 24 h.
The next assay relates to HT-29. The assay is described as follows: cells. The conditions noted are these: Homo sapiens, HT-29, 24 h.
Assay [1] concerns HUVEC. Briefly: cells. The settings on record: Homo sapiens, 24 h.
In assay [2] the target is Vascular endothelial growth factor receptor 2 (Homo sapiens, UniProt P35968). Briefly: Inhibition of recombinant human His-tagged VEGFR2 expressed in Baculovirus expression system using ADP-Glo as substrate measured after 30 mins in presence of ATP by ADP-Glo kinase assay. On the technique in general: ADP-Glo turns the ADP formed in a reaction into a luminescent signal.

Assay [3] is filed under the species Danio rerio. The settings on record: dose 40.0 mg/L, time 24.0 hrs.
The subject of assay [4] is HUVEC. Briefly: Anti-angiogenesis activity against HUVEC cells assessed as inhibition of cell migration measured after 24 hrs by Transwell assay. The class given is functional, cell-based. The conditions noted are these: Homo sapiens, dose 0.2-0.8 µM. The gist of the method: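 HUVECs pretreated 24 h in serum-free DMEM with 0, 0.2, 0.4 or 0.8 μM compound, then counted. 1×10^4 cells placed in upper transwell chamber (8 µm pores), lower chamber DMEM with 20% serum. After 24 h, filters fixed in methanol and stained with 0.1% crystal violet. Migrated cells on lower surface counted by microscopy.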

For assay [5], the species on record is Danio rerio. The settings on record: dose 20.0 mg/L, time 24.0 hrs.
Assay [6] relates to HUVEC. The assay is described as follows: Anti-angiogenesis activity against HUVEC cells assessed as inhibition of tube formation at 0.2 to 0.8 uM measured after 6 hrs by microscopic method. The assay is classed as functional, cell-based. The conditions noted are these: Homo sapiens, dose 0.2-0.8 µM. The gist of the method:
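HUVECs exposed to 0, 0.2, 0.4 or 0.8 μM compound, then collected. 1×10⁴ cells seeded on Matrigel and cultured 6 h. Tubes photographed under microscope and total tube length quantified.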

Active and inactive are the calls of the source. The rule behind the calls is not given here.

The results in this text go back to ChEMBL document CHEMBL4819005, “Design, synthesis, and in vitro and in vivo anti-angiogenesis study of a novel vascular endothelial growth factor receptor-2 (VEGFR-2) inhibitor based on 1,2,3-triazole scaffold” (Eur J Med Chem, 2021).

Sequence of Vascular endothelial growth factor receptor 2 (P35968 whole entry): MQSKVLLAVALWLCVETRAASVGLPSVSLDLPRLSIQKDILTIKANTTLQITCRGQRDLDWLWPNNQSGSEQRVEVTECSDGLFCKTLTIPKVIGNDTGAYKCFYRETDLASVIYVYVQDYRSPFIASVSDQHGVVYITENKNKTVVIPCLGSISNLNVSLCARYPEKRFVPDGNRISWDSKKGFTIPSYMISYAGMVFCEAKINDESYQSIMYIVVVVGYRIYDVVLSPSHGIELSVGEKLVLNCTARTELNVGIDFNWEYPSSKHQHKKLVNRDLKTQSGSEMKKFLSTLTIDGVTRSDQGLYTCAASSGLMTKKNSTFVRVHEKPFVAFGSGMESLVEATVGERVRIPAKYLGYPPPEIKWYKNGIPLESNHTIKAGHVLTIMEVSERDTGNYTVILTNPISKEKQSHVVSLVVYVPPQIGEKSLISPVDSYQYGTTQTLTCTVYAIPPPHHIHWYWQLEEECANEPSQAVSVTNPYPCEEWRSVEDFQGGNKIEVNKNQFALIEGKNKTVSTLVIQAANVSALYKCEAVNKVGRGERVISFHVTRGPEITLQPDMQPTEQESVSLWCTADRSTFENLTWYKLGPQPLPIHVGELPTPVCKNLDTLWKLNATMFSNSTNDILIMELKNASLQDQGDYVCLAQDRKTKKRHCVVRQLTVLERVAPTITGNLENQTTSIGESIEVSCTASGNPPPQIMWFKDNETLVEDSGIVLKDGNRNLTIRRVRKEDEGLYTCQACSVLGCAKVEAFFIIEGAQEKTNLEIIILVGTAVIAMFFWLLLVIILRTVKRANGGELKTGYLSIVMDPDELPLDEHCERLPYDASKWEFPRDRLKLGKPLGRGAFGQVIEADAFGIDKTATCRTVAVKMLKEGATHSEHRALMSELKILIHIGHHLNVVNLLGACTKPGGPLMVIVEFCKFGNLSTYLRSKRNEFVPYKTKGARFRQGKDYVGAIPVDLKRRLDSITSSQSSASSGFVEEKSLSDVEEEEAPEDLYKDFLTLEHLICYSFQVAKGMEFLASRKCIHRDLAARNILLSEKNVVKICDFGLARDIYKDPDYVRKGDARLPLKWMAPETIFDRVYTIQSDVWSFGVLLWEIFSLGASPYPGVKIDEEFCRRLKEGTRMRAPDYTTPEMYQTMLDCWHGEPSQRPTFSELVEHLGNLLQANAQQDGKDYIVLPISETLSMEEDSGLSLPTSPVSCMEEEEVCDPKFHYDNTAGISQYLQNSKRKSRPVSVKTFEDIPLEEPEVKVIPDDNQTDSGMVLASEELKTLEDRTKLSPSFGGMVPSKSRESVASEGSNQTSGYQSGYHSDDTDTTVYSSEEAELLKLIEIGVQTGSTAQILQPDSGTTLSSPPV

One may read the IC50 as the concentration that gives 50% inhibition. For `Cc1ccc(-n2cc(-c3ccc(/C=C4\C(=O)Nc5ccc(F)cc54)cc3)nn2)cc1`, the IC50 in the assay on MKN-45 was 34.6 µM; in the assay on HT-29, 3.98 µM; in the assay with HUVEC [1], 13.8 µM.
With `N#Cc1cccc(-n2cc(-c3ccc(/C=C4\C(=O)Nc5ccc(F)cc54)cc3)nn2)c1`, the half-inhibitory concentration (IC50) in assay [2] was 0.193 µM; with MKN-45 it was greater than 20 µM; with HT-29, greater than 20 µM; with HUVEC [1], greater than 20 µM.
Regarding `O=C1Nc2ccccc2/C1=C/c1ccc(-c2cn(-c3ccccc3)nn2)cc1`, the IC50 in the assay with MKN-45 was 11.6 µM; in the assay with HT-29 it was 7.07 µM; in the assay with HUVEC [1], 12.7 µM.
As for `Cc1ccccc1-n1cc(-c2ccc(/C=C3\C(=O)Nc4ccccc43)cc2)nn1`, the IC50 in assay [2] came to 0.111 µM; with MKN-45, 9.77 µM; in the assay with HT-29, 8.71 µM; in the assay on HUVEC [1], 14.7 µM.
For `O=C1Nc2ccc(F)cc2/C1=C/c1ccc(-c2cn(-c3cccc(Cl)c3)nn2)cc1`, in that order: 0.186 µM, 14.1 µM, 10.5 µM and 19.4 µM.
As for `Cc1ccccc1-n1cc(-c2ccc(C=C3C(=O)Nc4ccc(F)cc43)cc2)nn1`, the IC50 in the assay on MKN-45 came out at 7.21 µM; in the assay with HT-29, 5.87 µM; in the assay on HUVEC [1] it was 8.63 µM.
The matching figures for `O=C1Nc2ccc(F)cc2C1=Cc1ccc(-c2cn(-c3ccccc3)nn2)cc1`: 11.1 µM, 8.12 µM and 13.7 µM.
In the case of `N#Cc1ccccc1-n1cc(-c2ccc(/C=C3\C(=O)Nc4ccccc43)cc2)nn1`, the IC50 in assay [2] was determined as 0.169 µM; in the assay with MKN-45, 14.6 µM; in the assay on HT-29, 14.4 µM; in the assay on HUVEC [1], 19.7 µM.
For `O=C1Nc2ccccc2/C1=C/c1ccc(-c2cn(-c3ccccc3Cl)nn2)cc1`, in that order: greater than 0.2 µM, greater than 20 µM, greater than 20 µM and greater than 20 µM.
For `O=C1Nc2ccccc2/C1=C/c1ccc(-c2cn(-c3cccc(F)c3)nn2)cc1`, in that order: greater than 0.2 µM, greater than 20 µM, greater than 20 µM and greater than 20 µM.
For `O=C1Nc2ccc(F)cc2/C1=C/c1ccc(-c2cn(-c3ccccc3Cl)nn2)cc1`, in that order: 0.12 µM, 7.54 µM, 5.95 µM and 18.2 µM.
Regarding `Cc1cccc(-n2cc(-c3ccc(/C=C4\C(=O)Nc5ccccc54)cc3)nn2)c1`, the IC50 in the assay with MKN-45 came to 4.69 µM; in the assay on HT-29 it was 3.94 µM; in the assay with HUVEC [1] it was 13.7 µM.
For `N#Cc1ccccc1-n1cc(-c2ccc(C=C3C(=O)Nc4ccc(F)cc43)cc2)nn1`, the IC50 is 0.187 µM in assay [2], 15.2 µM with MKN-45, 14 µM in the assay with HT-29 and greater than 20 µM in the assay on HUVEC [1].
Consider `O=C1Nc2ccc(F)cc2C1=Cc1ccc(-c2cn(-c3ccc(Cl)cc3)nn2)cc1`, for which the IC50 in assay [2] came out at 0.17 µM; in the assay with MKN-45, 15.8 µM; in the assay on HT-29, 11.2 µM; in the assay with HUVEC [1] it was 19.6 µM.
For `O=C1Nc2ccccc2/C1=C/c1ccc(-c2cn(-c3ccc(Cl)cc3)nn2)cc1`, in that order: 0.163 µM, 16.2 µM, 14 µM and 18.2 µM.
Regarding `Cc1ccc(-n2cc(-c3ccc(/C=C4\C(=O)Nc5ccccc54)cc3)nn2)cc1`, the inhibition entry in the assay listed under Danio rerio [3] and in the assay filed under Danio rerio [5] was “Active” in each case. In addition, the Activity entry in the assay on HUVEC [4] and in the assay with HUVEC [6] was “Dose-Dependent Effect” throughout. Moreover, the IC50 was 1.92 µM in the assay with MKN-45, 1.61 µM in the assay on HT-29 and 7.94 µM with HUVEC [1].
Regarding `O=C1Nc2ccccc2/C1=C/c1ccc(-c2cn(-c3ccc(Cl)c(C(F)(F)F)c3)nn2)cc1`, the 50% inhibitory concentration (IC50) was 0.108 µM in assay [2], 8.89 µM in the assay on MKN-45, 9.67 µM with HT-29 and greater than 20 µM in the assay on HUVEC [1].
For `N#Cc1ccc(-n2cc(-c3ccc(C=C4C(=O)Nc5ccccc54)cc3)nn2)cc1`, in that order: 0.179 µM, greater than 20 µM, 15.8 µM and greater than 20 µM.
The matching figures for `O=C1Nc2ccccc2/C1=C/c1ccc(-c2cn(-c3ccccc3F)nn2)cc1`: 0.115 µM, 12.5 µM, 10.5 µM and 19.3 µM.
The matching figures for `O=C1Nc2ccc(F)cc2/C1=C/c1ccc(-c2cn(-c3ccccc3F)nn2)cc1`: 0.14 µM, 8.51 µM, 8.98 µM and 14.4 µM.
`Cc1cccc(-n2cc(-c3ccc(/C=C4\C(=O)Nc5ccc(F)cc54)cc3)nn2)c1`: the IC50 in the assay on MKN-45 came to 6.81 µM; with HT-29 it was 7.32 µM; with HUVEC [1] it was 9.88 µM.
For `CCN(CC)CCNC(=O)c1c(C)[nH]c(/C=C2\C(=O)Nc3ccc(F)cc32)c1C` [SUNITINIB], in that order: 9.25 µM, 10.3 µM and 6.37 µM.
As to `N#Cc1cccc(-n2cc(-c3ccc(/C=C4\C(=O)Nc5ccccc54)cc3)nn2)c1`, the IC50 in assay [2] was greater than 0.2 µM; in the assay on MKN-45, greater than 20 µM; in the assay on HT-29, greater than 20 µM; with HUVEC [1], greater than 20 µM.
With `O=C1Nc2ccc(F)cc2/C1=C/c1ccc(-c2cn(-c3ccc(Cl)c(C(F)(F)F)c3)nn2)cc1`, the IC50 in assay [2] was 0.169 µM; in the assay with MKN-45 it was greater than 20 µM; in the assay with HT-29, 16.5 µM; with HUVEC [1] it was greater than 20 µM.
For `O=C1Nc2ccccc2/C1=C/c1ccc(-c2cn(-c3ccc(F)cc3)nn2)cc1`, the IC50 in assay [2] stood at 0.199 µM; in the assay on MKN-45 it was 16.7 µM; with HT-29, 17.7 µM; in the assay on HUVEC [1] it was 14.7 µM.
The matching figures for `O=C1Nc2ccccc2/C1=C/c1ccc(-c2cn(-c3cccc(Cl)c3)nn2)cc1`: greater than 0.2 µM, greater than 20 µM, greater than 20 µM and greater than 20 µM.
For `O=C1Nc2ccc(F)cc2/C1=C/c1ccc(-c2cn(-c3cccc(F)c3)nn2)cc1`, in that order: 0.171 µM, 8.19 µM, 13 µM and 17.2 µM.
For `O=C1Nc2ccc(F)cc2/C1=C/c1ccc(-c2cn(-c3ccc(F)cc3)nn2)cc1`, in that order: 0.193 µM, greater than 20 µM, greater than 20 µM and greater than 20 µM.
With `N#Cc1ccc(-n2cc(-c3ccc(C=C4C(=O)Nc5ccc(F)cc54)cc3)nn2)cc1`, the IC50 in assay [2] is 0.19 µM; in the assay with MKN-45 it was greater than 20 µM; in the assay on HT-29 it was greater than 20 µM; with HUVEC [1], greater than 20 µM.
